Experimental data taken from ChEMBL document CHEMBL1153624, “Cyclic phosphoramidates as prodrugs of 2'-C-methylcytidine” (Eur J Med Chem, 2009).

Experiments:
Hepatitis C virus = experiment: Antiviral activity against HCV infected in human HuH7 cells by cell-based subgenomic replicon assay; assay type: functional, organism-based, Hepacivirus hominis, Huh-7
Outline: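 HCV subgenomic replicon assay in HUH-7 cells, run in 10% fetal cow serum. Cytotoxicity was read in parallel as the prodrug concentration reducing cell viability by 50%.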

[1] = Metabolic stability in sc dosed hamster liver assessed as formation of 2'-C-methylcytidine triphosphate ((2R,3R,4R,5R)-5-(4-amino-2-oxopyrimidin-1(2H)-yl)-3,4-dihydroxy-4-methyltetrahydrofuran-2-yl)methyl tetrahydrogen triphosphate at 1.5 umol after 6 hrs; assay type: ADME, organism-based; settings: cricetinae, in vivo
Outline: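 Hamsters received a single subcutaneous dose of compound formulated in PEG. Liver was collected at 6 h and intracellular 2'-C-methylcytidine triphosphate quantified as nmol/g tissue (LLOQ 0.2 nmol/g).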

Plasma = experiment: Stability in human plasma assessed as 2'-C-methylcytidine triphosphate ((2R,3R,4R,5R)-5-(4-amino-2-oxopyrimidin-1(2H)-yl)-3,4-dihydroxy-4-methyltetrahydrofuran-2-yl)methyl tetrahydrogen triphosphate level; assay type: ADME, cell-free
Outline: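 Prodrug stability was measured in human plasma and scored as the fraction of dose remaining over time: stable; 80% of dose left after 2 h; 30% left after 1 h; 0% left after 18 min.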

[2] = Metabolic stability in po dosed hamster liver assessed as 2'-C-methylcytidine triphosphate ((2R,3R,4R,5R)-5-(4-amino-2-oxopyrimidin-1(2H)-yl)-3,4-dihydroxy-4-methyltetrahydrofuran-2-yl)methyl tetrahydrogen triphosphate level at 30.3 umol; assay type: ADME, organism-based; settings: cricetinae, in vivo
[3] = Cytotoxicity against human HuH7 cells assessed as cell viability; assay type: cell-based, Huh-7
Outline: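 Cytotoxicity measured in HUH-7 cells carrying the HCV subgenomic replicon. The value is the prodrug concentration that reduces cell viability by 50%.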

| EC50 (Hepatitis C virus; Hepatitis C virus, Huh-7) [µM] | Structure (SMILES) | further results |
| --- | --- | --- |
| > 20 | CCC(CC)COC(=O)[C@H](C)NP1(=O)OC[C@H]2O[C@@H](n3ccc(N)nc3=O)[C@](C)(O)[C@@H]2O1 (stereo partly specified) | Activity [1]: 8.9 nmol/g |
| 28 | COCCCOC(=O)[C@H](C)NP1(=O)OC[C@H]2O[C@@H](n3ccc(N)nc3=O)[C@](C)(O)[C@@H]2O1 (stereo in doubt; 16 S.E.) | – |
| > 20 | CC(C)CCOC(=O)[C@H](C)NP1(=O)OC[C@H]2O[C@@H](n3ccc(N)nc3=O)[C@](C)(O)[C@@H]2O1 (stereo in doubt) | – |
| 10.5 | CCCCCCCOC(=O)[C@H](C)NP1(=O)OC[C@H]2O[C@@H](n3ccc(N)nc3=O)[C@](C)(O)[C@@H]2O1 (stereo in doubt; 12 S.E.) | Activity [1]: 5.9 nmol/g |
| > 50 | CCOC(=O)[C@H](CC(C)C)NP1(=O)OC[C@H]2O[C@@H](n3ccc(N)nc3=O)[C@](C)(O)[C@@H]2O1 (stereo partly specified) | – |
| 14 | CCCC(CCC)COC(=O)[C@H](C)NP1(=O)OC[C@H]2O[C@@H](n3ccc(N)nc3=O)[C@](C)(O)[C@@H]2O1 (stereo in doubt; 20 S.E.) | – |

The remaining lines, values behind:

| Structure (SMILES) | EC50 (Hepatitis C virus; Hepatitis C virus, Huh-7) [µM] | further results |
| --- | --- | --- |
| CCCC(CCC)COC(=O)[C@H](C)NP1(=O)OC[C@H]2O[C@@H](n3ccc(N)nc3=O)[C@](C)(O)[C@@H]2O1 (stereo in doubt; 20 F.E.) | – | EC50 (Hepatitis C virus; huh-7): > 20 µM |
| CCC[C@H](NP1(=O)OC[C@H]2O[C@@H](n3ccc(N)nc3=O)[C@](C)(O)[C@@H]2O1)C(=O)OCC (mixture of isomers) | > 20 | – |
| CCCCCCCOC(=O)[C@H](C)NP1(=O)OC[C@H]2O[C@@H](n3ccc(N)nc3=O)[C@](C)(O)[C@@H]2O1 (stereo in doubt; 12 F.E.) | – | EC50 (Hepatitis C virus; huh-7): 15 µM |
| C[C@H](NP1(=O)OC[C@H]2O[C@@H](n3ccc(N)nc3=O)[C@](C)(O)[C@@H]2O1)C(=O)OC(C)(C)C (stereo partly specified) | > 20 | – |
| CCCCOC(=O)[C@H](C)NP1(=O)OC[C@H]2O[C@@H](n3ccc(N)nc3=O)[C@](C)(O)[C@@H]2O1 (stereo in doubt; 10 S.E.) | 15 | – |
| CCOC(=O)[C@H](CC)NP1(=O)OC[C@H]2O[C@@H](n3ccc(N)nc3=O)[C@](C)(O)[C@@H]2O1 (stereo partly specified) | 5.6 | Stability (Plasma): Stable; Activity [2]: < 0.2 nmol/g |
| CCOC(=O)[C@H](C)N[P@]1(=O)OC[C@H]2O[C@@H](n3ccc(N)nc3=O)[C@](C)(O)[C@@H]2O1 | 4 | CC50 [3]: > 100 µM |
| CCOC(=O)[C@H](C)N[P@@]1(=O)OC[C@H]2O[C@@H](n3ccc(N)nc3=O)[C@](C)(O)[C@@H]2O1 | > 20 | CC50 [3]: > 100 µM |
| C[C@H](NP1(=O)OC[C@H]2O[C@@H](n3ccc(N)nc3=O)[C@](C)(O)[C@@H]2O1)C(=O)OC1CCCCCC1 (stereo partly specified) | > 10 | Activity [1]: 10.3 nmol/g |
| CCCCCCOCCOC(=O)[C@H](C)NP1(=O)OC[C@H]2O[C@@H](n3ccc(N)nc3=O)[C@](C)(O)[C@@H]2O1 (stereo partly specified) | 14 | Activity [1]: 2.6 nmol/g |
| C[C@H](NP1(=O)OC[C@H]2O[C@@H](n3ccc(N)nc3=O)[C@](C)(O)[C@@H]2O1)C(=O)OC1CCCCC1 (stereo in doubt; 14 F.E.) | > 20 | – |
| CCCCOC(=O)[C@H](C)NP1(=O)OC[C@H]2O[C@@H](n3ccc(N)nc3=O)[C@](C)(O)[C@@H]2O1 (stereo in doubt; 10 F.E.) | – | EC50 (Hepatitis C virus; huh-7): > 20 µM |
| C[C@H](NP1(=O)OC[C@H]2O[C@@H](n3ccc(N)nc3=O)[C@](C)(O)[C@@H]2O1)C(=O)OC1CCCC1 (mixture of isomers) | > 20 | – |
| CC(C)[C@H](N)C(=O)O[C@@H]1[C@@H](CO)O[C@@H](n2ccc(N)nc2=O)[C@]1(C)O [VALOPICITABINE] | 7.6 | CC50 [3]: > 100 µM; Activity [1]: < 0.2 nmol/g |
| COCCCOC(=O)[C@H](C)NP1(=O)OC[C@H]2O[C@@H](n3ccc(N)nc3=O)[C@](C)(O)[C@@H]2O1 (stereo in doubt; 16 F.E.) | – | EC50 (Hepatitis C virus; huh-7): > 20 µM |
